From ChEMBL document CHEMBL3243965, “Potential antiinflammatory compounds. 1. Antiinflammatory phenylpiperidine derivatives” (J Med Chem, 1979) come the findings set out here.

Molecules are shown by their SMILES. The source made the active and inactive calls. No cut-off for these calls is given here.

The nature of series [1]: Toxicity in po dosed mouse. Type of series: organism-based. The note with it: in vivo.
Series [2] has as its system Rattus norvegicus. The series is described as follows: Antiinflammatory activity in Wistar rat assessed as inhibition of carrageenan-induced paw swelling at 2 x 100 mg/kg, po administered 0.5 to 3 hrs prior to carrageenan challenge measured after 2.5 hrs by plethysmographic analysis relative to control. Type of series: functional. The note with it: for inhibition in vivo at 100 mg/kg: Rattus norvegicus, Wistar. A digest of the protocol: (§1)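 Female Wistar rats (in-house bred, 140–170 g; groups of four) were dosed orally twice, 3 and 0.5 h before a plantar injection of 0.1 mL 1% carrageenan in 0.9% saline into the right hind foot. Both feet were measured by mercury-displacement plethysmography 2.5 h later, and the right-minus-left difference was taken. Group mean % inhibition was calculated against ten concurrent saline-dosed controls, with significance at p < 0.02.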
On the technique in general: Carrageenan injected into the paw causes an acute inflammation.

Series [3] has as its system Rattus norvegicus. The experiment in a line: Antiinflammatory activity in Wistar rat assessed as inhibition of carrageenan-induced paw swelling at 2 x 50 mg/kg, po administered 0.5 to 3 hrs prior to carrageenan challenge measured after 2.5 hrs by plethysmographic analysis relative to control. The series is classed as functional. A digest of the protocol: as §1
The subject of series [4] is Rattus norvegicus. The series is described as follows: Antiinflammatory activity in Wistar rat assessed as inhibition of carrageenan-induced paw swelling at 100 mg/kg, po administered 0.5 to 3 hrs prior to carrageenan challenge measured after 2.5 hrs by plethysmographic analysis relative to control. The series is classed as functional. In a few lines:
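Groups of four female Wistar rats (140–170 g) were dosed orally twice (2 × 50 or 2 × 100 mg/kg), at 3 and 0.5 h before plantar injection of 0.1 mL 1% carrageenan in 0.9% saline into the right hind foot. Right minus left foot volume was read by mercury-displacement plethysmograph at 2.5 h. Mean group swelling was expressed as % inhibition versus ten concurrent saline-dosed controls; significance p < 0.02.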

In the next series the test system is Canis familiaris. The series is described as follows: Toxicity in dog at 150 mg/kg. The series is classed as organism-based, Canis lupus familiaris. More on the design: dose 150 mg/kg. The note with it: in vivo.

The term LD50 denotes the dose at which mortality reaches 50%. A lower LD50 goes with greater toxicity. A word on the inhibition in vivo: it is the change of the read-out against control, counted positive when it falls. With `OCCc1ccc(N2CCCCC2)cc1`, the LD50 in series [1] is 1200 mg/kg. Also, in the series with Rattus norvegicus [2], the inhibition in vivo at 100 mg/kg worked out at 51%.
On to `CC(CNC(=O)C(F)(F)F)c1ccc(N2CCCCC2)cc1` (stereo unspecified), for which the LD50 in series [1] was determined as 600 mg/kg. Moreover, the inhibition in vivo at 50 mg/kg in the series on Rattus norvegicus [3] turned out to be 32%.
`CC(CN)c1cccc(N2CCCCC2)c1` (stereo unspecified) had an LD50 in series [1] of 600 mg/kg. In addition, in the series on Rattus norvegicus [2] (at 100 mg/kg), the inhibition entry was “inactive”.
Take `O=C(O)Cc1ccc(N2CCCCC2)cc1`: in series [1], the LD50 came out at 800 mg/kg. The inhibition in vivo at 100 mg/kg in the series on Rattus norvegicus [2] is 51%.
In the same order, the values of `O=C(NCCc1ccc(N2CCCCC2)cc1)C(F)(F)F` are 1600 mg/kg and 60%.
The corresponding values for `NCCCCCCc1ccc(N2CCCCC2)cc1.O=C(O)CCC(=O)O` are 1200 mg/kg and 57%.
`CC(CN)c1ccc(N2CCCCC2)c(Cl)c1.Cl` (stereo unspecified): the LD50 in series [1] stood at 600 mg/kg. The inhibition in vivo at 50 mg/kg in the series with Rattus norvegicus [3] worked out at 39%.
In series [1], `CN(CCc1ccc(N2CCCCC2)cc1)C(=O)C(F)(F)F.Cl` yielded an LD50 of 1600 mg/kg. For the same molecule, the inhibition in vivo at 100 mg/kg in the series on Rattus norvegicus [2] was found to be 38%.
For `c1cc(N2CCCCC2)ccc1CCN1CCCCC1`, the LD50 in series [1] worked out at 400 mg/kg. For the same molecule, the inhibition in vivo at 50 mg/kg in the series with Rattus norvegicus [3] came out at 46%.
In the same order, the values of `CC(C)(CN)c1ccc(N2CCCCC2)cc1.O=C(O)CCC(=O)O` are 400 mg/kg and 34%.
Molecule `CC(CN(C)C)c1ccc(N2CCCCC2)cc1.Cl` (stereo unspecified) showed an LD50 in series [1] of 600 mg/kg. Besides, the inhibition in vivo at 100 mg/kg in the series with Rattus norvegicus [2] is 70%.
`C[C@]12CCC(=O)C=C1CC[C@@H]1[C@@H]2[C@@H](O)C[C@@]2(C)[C@H]1CC[C@]2(O)C(=O)CO` [HYDROCORTISONE]: the inhibition in vivo at 50 mg/kg in the series with Rattus norvegicus [3] was determined as 35%.
The molecule `CC(CO)c1ccc(N2CCCCC2)cc1` (stereo unspecified) came in with an LD50 in series [1] of 1600 mg/kg. Also, the inhibition in vivo at 100 mg/kg in the series with Rattus norvegicus [2] came out at 71%.
Consider `CCCCC1C(=O)N(c2ccccc2)N(c2ccccc2)C1=O` [PHENYLBUTAZONE], for which the inhibition in vivo at 100 mg/kg in the series on Rattus norvegicus [2] amounted to 50%.
`CC(C(=O)O)c1ccc(N2CCCCC2)c(Cl)c1` (stereo unspecified) registered an LD50 in series [1] of 1200 mg/kg. In addition, in the series on Rattus norvegicus [2], the inhibition in vivo at 100 mg/kg was determined as 53%.
The corresponding values for `O=C(Cc1ccc(N2CCCCC2)cc1)NCCc1ccc(N2CCCCC2)cc1` are 1600 mg/kg and 22%.
`Cl.[2H]C([2H])(N)C(C)c1ccc(N2CCCCC2)cc1` (stereo unspecified) registered an LD50 in series [1] of 600 mg/kg. In addition, the inhibition in vivo at 50 mg/kg in the series with Rattus norvegicus [3] was 47%.
In series [1], `CC(C)c1ccc(N2CCCCC2)cc1.Cl` returned an LD50 of 1200 mg/kg. The inhibition in vivo at 50 mg/kg in the series on Rattus norvegicus [3] was 30%.
As for `Cl.NCCc1ccc(N2CCCCC2)cc1`, the LD50 in series [1] stood at 1200 mg/kg. For the same molecule, the inhibition in vivo at 100 mg/kg in the series with Rattus norvegicus [2] (po) is 55%.
`CC(C(=O)O)c1ccc(N2CCCCC2)cc1` (stereo unspecified) yielded an LD50 in series [1] of 800 mg/kg. The inhibition in vivo at 50 mg/kg with Rattus norvegicus [3] is 68%.
In series [1], `NCCCCc1ccc(N2CCCCC2)cc1.O=C(O)O` gave an LD50 of 600 mg/kg. Moreover, the inhibition in vivo at 100 mg/kg with Rattus norvegicus [2] worked out at 54%.
As for `CC(C)(O)c1ccc(N2CCCCC2)cc1`, the LD50 in series [1] was determined as 600 mg/kg. The inhibition result in the series on Rattus norvegicus [3] (at 50 mg/kg) is “inactive”.
In turn, `O=C(O)Cc1ccc(N2CCCCC2)c(Cl)c1` returned an LD50 in series [1] of 800 mg/kg. Besides, the inhibition in vivo at 100 mg/kg with Rattus norvegicus [2] is 43%.
In series [1], `CC(N)Cc1ccc(N2CCCCC2)cc1.O=C(O)CCC(=O)O` (stereo unspecified) came in with an LD50 of 600 mg/kg. The inhibition in vivo at 50 mg/kg with Rattus norvegicus [3] is 33%.
Consider `NCC(C(=O)O)c1ccc(N2CCCCC2)cc1` (stereo unspecified), for which the LD50 in series [1] is greater than 1600 mg/kg. Also, the inhibition in vivo at 100 mg/kg in the series on Rattus norvegicus [2] was 40%.
In turn, `Cl.NCCc1ccc(N2CCCCC2)c(Cl)c1` had an LD50 in series [1] of 800 mg/kg. The inhibition in vivo at 100 mg/kg with Rattus norvegicus [4] amounted to 58%.
For the molecule `Cl.NCCc1cccc(N2CCCCC2)c1`, the LD50 in series [1] was determined as 600 mg/kg. Moreover, the inhibition in vivo at 50 mg/kg with Rattus norvegicus [3] is 39%.
For the molecule `NCCc1ccc(N2CCCCC2)cc1.O=C(O)O`, in series [1], the LD50 was 800 mg/kg. For the same molecule, in the series on Rattus norvegicus [2], the “inhibition (INH)” value was determined as 54%.
The molecule `NCCCCc1ccc(N2CCCCC2)c(Cl)c1.O=C(O)CCC(=O)O` showed an LD50 in series [1] of 1600 mg/kg. For the same molecule, the inhibition in vivo at 100 mg/kg in the series on Rattus norvegicus [2] worked out at 71%.
In series [1], `CNCCc1ccc(N2CCCCC2)cc1.O=C(O)CCC(=O)O` returned an LD50 of 600 mg/kg. For the same molecule, the inhibition in vivo at 50 mg/kg with Rattus norvegicus [3] is 33%.
For `CC(CN)c1ccc(N2CCCCC2)cc1.Cl` (stereo unspecified), in series [1], the LD50 is 600 mg/kg. The Activity entry with Canis familiaris was “Toxic”. Further, the inhibition in vivo at 50 mg/kg in the series on Rattus norvegicus [3] is 57%.
